Bioassay records deposited in PubChem by several laboratories.
This excerpt belongs to a sample that is enriched for hits.
UPR CHOP act = apoptotic UPR (CHOP) activation; CHO-CHOP luciferase reporter, luminescence; percent of tunicamycin response over DMSO baseline; activation, % at 10 µM; 330,000 compounds, 0.34% hits; AID 449763;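 active means at 10 µM dose, activation of 40% or more, normalized to positive control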
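Evaluation: % reporter activation, DMSO baseline versus tunicamycin full activation; System: CHO-CHOP luciferase reporter cell line; Input: 500 cells/well; Incubation: 6 h compound treatment, 37 °C; Measured by: Steady-Glo luciferase luminescence; Dosing: one dose, 10 µM in 0.5% DMSO; Buffer or medium: F12 medium, 10% FBS; Benchmarks: positive tunicamycin 10 µg/mL, negative DMSO alone.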
CHOP inhibitor = CHOP inhibition in unfolded protein response | CHO-K1 CHOP-promoter luciferase, tunicamycin-induced, 15-18 h | inhibition, % at 10 µM | 220,000 compounds, 3.8% hits | AID 2732;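 active means compounds that reduced the stress-induced luciferase reporter signal by more than about 70% of percent inhibition, limit read from the data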
XBP1 UPR activ = adaptive UPR (XBP1) activation | CHO-XBP1 luciferase reporter, IRE1-XBP1 UPR activation, luminescence; percent of tunicamycin response, DMSO as zero | activation, % at 20 µM | 330,000 compounds, 0.33% hits;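 active means versus positive control, 20 µM dose yields 30% or more activation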
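incubation = overnight seeding at 37 °C, 6 h compound treatment at 37 °C | assay system = CHO-XBP1 cells stably carrying IRE1-XBP1-driven luciferase reporter | input = 1000 cells per well | detection = luciferase luminescence | dosing = single point, 20 µM final compound, 1% DMSO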
Jurkat NFkB inh = lowers PMA/ionomycin-induced NF-kB signal in Jurkat cells; inhibition, % at 4 µM; 330,000 compounds, 0.53% hits; PMA/ionomycin-induced NF-kB luciferase reporter, luminescence; in the data active means inhibition above about 50%
697 NFkB inh = inhibitors of the PMA/ionomycin-induced NF-kB reporter in 697 B cells; 697 B-cell NF-kB luciferase reporter, 16 h; inhibition, % at 4 µM; 330,000 compounds, 0.33% hits; AID 435022; in the data active means inhibition above about 35%
697 NFkB conf = inhibitors of the PMA/ionomycin-induced NF-kB reporter in 697 B cells, retest. shares compounds with 697 NFkB inh. 697 B-cell NF-kB luciferase, 16 h. inhibition, % at 4 µM. 2,000 compounds, 35% hits. AID 449746; in the data active means inhibition mostly above about 28%, no sharp cut-off; inactive means mostly below about 22%
A number is an active result; n = inactive; x = no result given.

SMILES	UPR CHOP act	CHOP inhibitor	XBP1 UPR activ	Jurkat NFkB inh	697 NFkB inh	697 NFkB conf
CCOc1ccc(-c2nc(CSCC(=O)NCC3CCCO3)c(C)o2)cc1 (configuration not stated)	n	x	n	n	87.9	n
Fc1ccc(C(CNC(=S)NC2CCCCC2)N2CCOCC2)cc1 (configuration not stated)	n	n	n	n	n	x
O=C(Nc1ccc(N2CCCC2)cc1)c1cc(Cl)ccc1Cl	n	x	n	n	n	x
CCOc1cc(/C=C(/C#N)c2nc3ccccc3[nH]2)ccc1Oc1ccc([N+](=O)[O-])cn1	n	n	n	n	39.7	n
COc1ccc(/C=N/OCC(=O)NC(c2ccccc2)c2ccccc2)cc1OC	n	n	n	n	68.4	38.5
CC(=O)c1cccc(NC(=O)C(C)N2CCc3ccccc3C2)c1 (configuration not stated)	n	n	n	n	n	x
c1ccc(-c2nc(CSc3nnc(-c4cccs4)o3)cs2)cc1	n	n	n	n	n	x
COc1ccc(Cl)cc1NS(=O)(=O)c1c(C)[nH]c(C)c1C(=O)N1CCCCC1	n	x	n	n	n	x
Cc1cn(-c2cc(C(=O)Nc3ccc(C)c(NC(=O)C(=O)c4c[nH]c5ccccc45)c3)cc(C(F)(F)F)c2)cn1	n	n	n	n	36.6	n
COc1cccc(C2C(C#N)=C(N)OC(C(C)(C)C)=C2C#N)c1 (configuration not stated)	n	n	n	n	35.6	n
Cc1ccc(/C=C2\SC(=S)N(CCC(=O)NNC(=O)c3ccncc3)C2=O)cc1	n	n	n	n	44	31
COc1ccccc1/C=C1/SC(=S)N(CCC(=O)Nc2cccnc2)C1=O	n	x	n	n	35.4	27.9
N[C@@H](Cc1ccccc1)c1nnc(SC/C=C/c2ccccc2)o1	n	n	n	n	n	x
O=C(NNc1ccc([N+](=O)[O-])cc1)c1ccccc1Cl	n	n	n	n	n	x
C(=C\c1nc(-c2ccncc2)no1)/c1ccccc1	n	n	n	n	n	x
C#CC(N)CCC(=O)O (configuration not stated)	x	n	x	x	x	x
Cc1nc2cc(-c3ccccc3)nn2c(C)c1CCC(=O)NC(C)c1ccc2c(c1)OCCO2 (configuration not stated)	n	n	n	n	35.0	n
O=Nc1c(-c2c(O)[nH]c3cc(Br)ccc23)[nH]c2ccccc12	n	x	n	n	n	n
O=C(CSc1cc(Cl)ccc1Cl)NC1CCCC1	n	x	n	n	n	x
CC(C)CC(NC(=O)C1CCC(C)CC1)C(=O)Nc1ccc2c(c1)OCCO2 (configuration not stated)	n	n	n	n	n	x
CN=c1scc(C)n1/N=C/c1ccc2c(c1)OCO2	n	n	n	n	n	n
CC(Sc1nncs1)C(=O)Nc1ccc(S(=O)(=O)Nc2ncccn2)cc1 (configuration not stated)	n	x	n	n	n	x
O=C(COc1ccc(Cl)cc1)NCCSCc1ccccc1Cl	n	n	n	n	n	x
CC(C)NC(=O)CN1C(=O)c2ccccc2S1(=O)=O	n	n	n	n	n	x
O=C(CCCN1C(=O)S/C(=C\C=C\c2ccccc2)C1=O)Nc1ccc(C(=O)O)cc1	n	x	n	n	48	53
SMILES	UPR CHOP act	CHOP inhibitor	XBP1 UPR activ	Jurkat NFkB inh	697 NFkB inh	697 NFkB conf
Cc1ccc([C@@H]2[C@@H]3C(=O)N(c4ccccc4)C(=O)[C@@H]3[C@]3(C)C(=O)N(Cc4ccc(-c5ccccc5)cc4)CC(=O)N23)o1	n	x	n	n	n	x
O=c1cc(-c2ccc(O)c(-c3c(O)cc(O)c4c(=O)cc(-c5ccc(O)cc5)oc34)c2)oc2cc(O)cc(O)c12	n	n	n	n	40	n
Cc1cc2ccccn2c1C(=O)c1ccc(NN)c([N+](=O)[O-])c1	n	n	n	n	45	42
C=C(C)[C@@H]1CCC2(C(=O)O)CC[C@]3(C)[C@H](CC[C@@H]4[C@@]5(C)CCC(=O)C(C)(C)[C@@H]5CC[C@]43C)[C@@H]12 (some centres not stated)	n	n	n	n	80	61
COCC(C)N1CCC(Oc2ccc(C(=O)N3CCCC3)cc2)CC1 (configuration not stated)	n	x	n	n	n	x
C=CCNC(=S)NNc1nc2c(c(=O)[nH]1)C1(CCCC1)Cc1ccccc1-2	n	n	n	n	n	x
COc1ccccc1N(/N=C1\Sc2ccccc2C1=O)C(C)=O	n	n	n	n	n	n
O=C(Cc1coc2ccc3ccccc3c12)Nc1nnc(C2CC2)s1	n	n	n	n	n	n
